In brackets after ≈: the same amount, converted by molar mass.
What was measured:
[1] = tested on: human lung carcinoma (A549) cell line; test: MTT cytotoxicity assay; format: cell-based; settings: A549, 72 h, read-out: IC50 (μg/mL) on cell lines A549
Outline: (§1)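 Cells were grown in DMEM with 10% FBS and 1% antibiotics at 37°C under 5% CO2 and seeded in 96-well plates at 5 × 10^4 cells/well (A549: 5 × 10^3) until confluent. Free or SLN-encapsulated compound was added for 72 h. After a PBS wash, MTT (25 μg/mL) was given for 2 h, formazan was dissolved in DMSO and read at 550 nm. IC50 came from a four-parameter logistic fit; n = 6.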

[2] = tested on: human hepatocellular liver carcinoma (HepG2) cell line; test: MTT cytotoxicity assay; format: cell-based; settings: HepG2, 72 h, read-out: IC50 (μg/mL) on cell lines HepG2
Outline: as §1

[3] = tested on: human breast adenocarcinoma with estrogen receptor (MCF7) cell line; test: MTT cytotoxicity assay; format: cell-based; settings: MCF7, 72 h, read-out: IC50 (μg/mL) on cell lines MCF7
Outline: as §1

[4] = tested on: human breast adenocarcinoma (MDA-MB-231) cell line; test: MTT cytotoxicity assay; format: cell-based; settings: MDA-MB-231, 72 h, read-out: IC50 (μg/mL) on cell lines MDA-MB-231
Outline: as §1

[5] = tested on: human oral squamous cell carcinoma (Ca9-22) cell line; test: MTT cytotoxicity assay; format: cell-based; settings: Ca9-22, 72 h, read-out: IC50 (μg/mL) on cell lines Ca9-22
Outline: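 Ca9-22 cells grown in DMEM with 10% FBS and 1% antibiotics at 37°C, 5% CO2. Seeded at 5 × 10^4 cells/well and grown to confluence. Free or SLN-encapsulated test compound (added solution at 40 μg/mL) applied for 72 hours. After a PBS wash, MTT (25 μg/mL) for 2 h, then DMSO. Absorbance read at 550 nm; IC50 from a four-parameter logistic fit.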

[6] = cited from earlier work
In vitro release study = format: physicochemical; settings: pH 7.4 PBS containing 1% F-127
Outline: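 Dialysis bags (MWCO 12,000–14,000 Da, pre-soaked 12 h in water) held 1 mL SLN suspension in 100 mL pH 7.4 phosphate buffer with 1% Pluronic F-127 (sink) at 37°C. At intervals, 1 mL receiver aliquots were withdrawn and replaced with fresh medium. Drug was quantified by C18 HPLC with electrochemical detection. Release percentage was fitted to kinetic models; n = 4.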

[7] = In vivo pharmacokinetics after intravenous bolus; parameters: species or system Wistar rats; settings: male, Wistar, rat, plasma, 4.7 mg/kg
Outline: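 Fasted male Wistar rats (200–250 g) under urethane anaesthesia received a jugular vein injection of 4.7 mg/kg. The free-drug solution was in ethanol/PEG 400/tetraglycol/water. Heart blood (0.3 mL) was taken at set times, and plasma was extracted with dichloromethane using diclofenac as internal standard, then analysed by HPLC-ECD. A compartment model was fitted; AUC0–∞ by trapezoidal rule plus extrapolation, Cl = dose/AUC0–∞; n = 3.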

[8] = Biodistribution in tissues and organs after intravenous administration; format: in vivo; settings: Wistar rats, 4.7 mg/kg intravenous, 30 minutes
[9] = Solubility of PK-L4 in aqueous and receptor media; format: physicochemical; settings: compared: pH 7.4 PBS, pH 7.4 PBS containing 1% F-68, pH 7.4 PBS containing 1% F-127
[10] = cited from earlier work; remark: listed apart in the source

| Best-fitting release kinetics model (In vitro release study) | AUC(0-inf) [7] | MRT [7] | Vd [7] | clearance [7] | half-life ([7]; half-life alpha, after intravenous bolus, rat plasma) | SMILES | IC50 [1] | IC50 [2] | IC50 [3] | IC50 [4] | IC50 [5] | half-life in plasma [6] | Main sites of PK-L4 deposition in tissues [8] | Solubility of PK-L4 in receptor media [9] | Solubility in water and biocompatible media [10] |
| --- | --- | --- | --- | --- | --- | --- | --- | --- | --- | --- | --- | --- | --- | --- | --- |
|  |  |  |  |  |  | COc1cccc2c1C(=O)c1c(O)c3c(c(O)c1C2=O)C[C@@](O)(C(=O)CO)C[C@@H]3O[C@H]1C[C@H](N)[C@H](O)[C@H](C)O1 [Doxorubicin solution, reference compound] | 0.4 µg/mL (≈ 0.736 µM) | 0.11 µg/mL (≈ 0.202 µM) | 0.43 µg/mL (≈ 0.791 µM) | 0.51 µg/mL (≈ 0.938 µM) | 0.14 µg/mL (≈ 0.258 µM) |  |  |  |  |
|  |  |  |  |  |  | COc1cc(NS(C)(=O)=O)ccc1Nc1c2ccccc2nc2ccccc12 [Amsacrine] |  |  |  |  |  | 20 to 30 min |  |  |  |
| Higuchi order | 1160 ± 87 ng·h/mL | 61 ± 8.7 min | 4.12 ± 0.395 L/kg | 67.9 mL/min/kg | 4.68 ± 1.38 min | COc1ccc(Nc2c3ccccc3nc3occ(Cl)c23)cc1 [PK-L4, 3-Chloro-4-[(4-methoxyphenyl)amino]furo[2,3-b]quinoline] | 0.11 µg/mL (≈ 0.339 µM) | 0.04 µg/mL (≈ 0.123 µM) | 8.47 µg/mL (≈ 26.1 µM) | 2.14 µg/mL (≈ 6.59 µM) | 0.04 µg/mL (≈ 0.123 µM) |  | mainly located in the spine, followed by the lungs, brain, small intestine, and heart | pH 7.4 PBS containing 1% F-127 exhibited the best solubility | water insoluble |
